# Like-named read-outs stand apart in the source and are kept apart here.
# Key:
# [1] = Ligand protonation constants by pH-potentiometric titration; format: physicochemical; conditions: for log Ka1 / log Ka2 / log Ka3 / log Ka4: 25 °C, I = 0.1 M KCl; for existence of fully deprotonated ligand in solution: speciation
# Method in brief: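 Protonation constants came from pH-potentiometric titration at 25 °C in 0.1 M KCl. The fraction of each protonated or deprotonated ligand species in solution was calculated from the fitted constants using species distribution diagrams. Overall ligand basicity was taken as the sum of the log Ka values.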
# [2] = Stability constants of Ca^2+ complexes by pH-potentiometry; format: binding; conditions: I = 0.1 M KCl; for log KCaL / pCa / log KCaHL: 25 °C; for log KʹCa (conditional stability constant): pH 7.4, 25 °C; for pCa: −log [M^2+]free, [M^2+] = 10^−6 M, [L] = 10^−5 M, pH 7.4; for log KCaHL: protonation constant of the Ca^2+ complex
# [3] = Stability constants of Sr^2+ complexes by pH-potentiometry; format: binding; conditions: I = 0.1 M KCl; for log KʹSr (conditional stability constant): pH 7.4, 25 °C; for pSr: −log [M^2+]free, [M^2+] = 10^−6 M, [L] = 10^−5 M, pH 7.4
# [4] = Stability constants of Ba^2+ complexes by pH-potentiometry; format: binding; conditions: for log KBaL / major species present in solution of Ba^2+ and ligand / log KBaH2L / log KBaHL / pBa: 25 °C; for log KBaL / log KʹBa (conditional stability constant) / major species present in solution of Ba^2+ and ligand / log KBaH2L / log KBaHL / pBa: I = 0.1 M KCl; for selectivity for Ba^2+ over Ca^2+ (ratio of pM values) / selectivity for Ba^2+ over Sr^2+ (ratio of pM values) / major species present in solution of Ba^2+ and ligand / pBa: pH 7.4; for log KʹBa (conditional stability constant): pH 7.4, 25 °C; for major species present in solution of Ba^2+ and ligand: [Ba^2+]tot = [L]tot = 1.0 mM; for log KBaH2L / log KBaHL: protonation constant of the Ba^2+ complex; for pBa: −log [M^2+]free, [M^2+] = 10^−6 M, [L] = 10^−5 M
# [5] = Dissolution of BaSO4 suspension by ligand, GFAAS
# Method in brief: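 BaSO4 was formed in pH 8 NaHCO3 from Ba(NO3)2 (4.53 mM) and excess Na2SO4 (13.48 mM), then ligand (5 mM) was added at RT. Dissolved barium was measured by GFAAS after 10, 20 and 30 min. A second series used pH 11 […] buffer and was sampled at 5 and 30 min. Results are reported as percent of BaSO4 dissolved.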
# [6] = Dissolution of crude barite ore in columns, ligand efficiency by GFAAS; conditions: barite 3 g, soak 1 h
# [7] = I = 0.1 M KCl, cited from earlier work
# [8] = cited from earlier work; for log KCaHL: protonation constant of the Ca^2+ complex
# [9] = cited from earlier work; for log KSrHL: protonation constant of the Sr^2+ complex
# [10] = Kinetic inertness: La^3+ transmetalation challenge of Ba–L complexes, UV-vis; format: physicochemical; conditions: 1000 equiv of La^3+, RT, pH 7.3
# [11] = Stability of Ba^2+ complexes in the presence of hydroxyapatite, GFAAS; format: physicochemical; conditions: HAP suspension, pH 7.6 buffer, after 20 h; 1.1 equiv L, 1.0 equiv Ba^2+
# [12] = cited from earlier work
# [13] = protonation constant of the Sr^2+ complex, 25 °C
# [14] = pH 8 NaHCO3, RT, ligand 5 mM, 30 min
# [15] = I = 0.1 M KNO3, bracketed value
SMILES,overall basicity (sum of log Ka values) [1],log Ka1 [1],log Ka2 [1],log Ka3 [1],log Ka4 [1],log KCaL [2],log KʹCa (conditional stability constant) [2],pCa [2],log KSrL ([3]; 25 °C),log KʹSr (conditional stability constant) [3],"log KSrHL [3, 13]",pSr ([3]; 25 °C),log KBaL [4],selectivity for Ba^2+ over Ca^2+ (ratio of pM values) [4] [fold],selectivity for Ba^2+ over Sr^2+ (ratio of pM values) [4] [fold],log KʹBa (conditional stability constant) [4],major species present in solution of Ba^2+ and ligand [4],log KBaH2L [4],pBa [4],"BaSO4 dissolved [5, 14]",further results
O=C(O)c1cccc(CN2CCOCCOCCN(Cc3cccc(C(=O)O)n3)CCOCCOCC2)n1 [macropa],19.99,7.41,6.899,3.23(1),2.45(5),5.79(1),5.42,6.54,9.442(4),9.07,3.35(8),10.02,11.11(4),1.79,1.17,10.74,ML species,2.49(7),11.69,complete dissolution,"log Ka1 ([1]; listed as macropa^2−): 7.41(1); log Ka2 ([1]; listed as macropa^2−): 6.899(3); fraction of ligand fully deprotonated (L^2–) ([1]; pH 7.4): 43%; Ba^2+ bound by ligand ([4]; pH 4.0): 90%; Ba^2+ complexed by ligand ([4]; pH 5.1): 99%; log KBaHL [4]: 3.76(2); BaSO4 dissolved ([5]; pH 8 NaHCO3, RT, ligand 5 mM, 10 min): 78%; BaSO4 dissolved ([5]; pH 11 NaCO3 buffer, 5 min): > 95%; ligand efficiency (percent of ligand saturated with Ba^2+) ([6]; pH 8, ~48 mM ligand): 40%; ligand efficiency (percent of ligand saturated with Ba^2+) ([6]; pH 11, ~48 mM ligand): 40%; log Ka1 ([7]; parenthetic value): 7.41; log Ka2 ([7]; parenthetic value): 6.85; log Ka3 ([7]; parenthetic value): 3.32; log Ka4 ([7]; parenthetic value): 2.36; log Ka5 ([7]; parenthetic value): (1.69); log KCaL [8, 15]: 5.25; log KSrL [9, 15]: 9.57"
O=C(O)c1cccc(CN2CCOCCOCCN(Cc3ccc4cccc(O)c4n3)CCOCCOCC2)n1 [macropaquin],27.69,10.33,7.15,6.97,3.24(4),5.90(4),3.94,6.04,9.19(5),7.54,8.92(2),8.50,10.87(2),–,–,10.05,MHL species,3.28(2),11.01,95%,log Ka1 ([1]; listed as macropaquin^2−): 10.33(4); log Ka2 ([1]; listed as macropaquin^2−): 7.15(3); log Ka3 ([1]; listed as macropaquin^2−): 6.97(2); fraction of ligand as monoprotonated species HL^– ([1]; pH 7.4): 56%; existence of fully deprotonated ligand in solution [1]: do not exist in solution below pH 8; log KCaHL [2]: 8.59(2); log KBaHL [4]: 9.76(2)
O=C([O-])c1cccc(CN2CCOCCOCCN(Cc3cccc(C(=O)[O-])n3)CCOCCOCC2)n1.[Ba+2] [Ba–macropa],–,–,–,–,–,–,–,–,–,–,–,–,–,–,–,–,–,–,–,–,half-life (t½) of substitution of Ba^2+ with La^3+ [10]: 5.45 ± 0.20 min; Ba^2+ retained in the liquid phase (intact complex) [11]: 82%
O=S(=O)(O)c1ccc(O)c2nc(CN3CCOCCOCCN(Cc4ccc5c(S(=O)(=O)O)ccc(O)c5n4)CCOCCOCC3)ccc12 [macroquin–SO3],32.14,9.34,9.43,6.75,6.62,6.04(8),3.19,6.01,8.62(2),5.64,8.34(4),6.70,10.44(6),–,–,8.76,MH2L species,7.80(2),9.72,–,"log Ka1 ([1]; listed as macroquin–SO3^4−): 9.34(4); log Ka2 ([1]; listed as macroquin–SO3^4−): 9.43(1); log Ka3 ([1]; listed as macroquin–SO3^4−): 6.75(4); log Ka4 ([1]; listed as macroquin–SO3^4−): 6.62(4); fraction of ligand as H2L^2– ([1]; pH 7.4): 78%; existence of fully deprotonated ligand in solution [1]: do not exist in solution below pH 8; log KCaHL [2]: 8.60(4); log KSrH2L [3, 13]: 6.920(3); log KBaHL [4]: 9.24(7)"
"O=C(O)CN(CCN(CC(=O)O)CC(=O)O)CCN(CC(=O)O)CC(=O)O [DTPA, reference compound]",–,–,–,–,–,–,7.63,8.59,–,5.53,–,6.61,–,< 1,< 1,4.63,–,–,6.15,40%,"BaSO4 dissolved ([5]; pH 11 NaCO3 buffer, 5 min): nearly all; ligand efficiency (percent of ligand saturated with Ba^2+) ([6]; pH 8, ~48 mM ligand): 2%; ligand efficiency (percent of ligand saturated with Ba^2+) ([6]; pH 11, ~48 mM ligand): 17%; log Ka1 [7]: 10.34; log Ka2 [7]: 8.59; log Ka3 [7]: 4.25; log Ka4 [7]: 2.71; log Ka5 [7]: 2.18; log KCaL ([8]; I = 0.1 M KCl): 11.77; log KCaHL [8]: 6.10; log KSrL [9]: 9.68; log KSrHL [9]: 5.4; log KBaL [12]: 8.78; log KBaHL ([12]; protonation constant of the Ba^2+ complex): 5.34"
"O=C(O)CN1CCN(CC(=O)O)CCN(CC(=O)O)CCN(CC(=O)O)CC1 [DOTA, reference compound]",–,–,–,–,–,–,10.34,11.29,–,8.35,–,9.30,–,< 1,< 1,5.72,–,–,6.76,40%,"BaSO4 dissolved ([5]; pH 11 NaCO3 buffer, 30 min): 75%; log Ka1 [7]: 11.14; log Ka2 [7]: 9.69; log Ka3 [7]: 4.85; log Ka4 [7]: 3.95; log KCaHL ([8]; I = 0.1 M KCl): 3.60; log KSrHL ([9]; I = 0.1 M KCl): 4.52; log KBaL ([12]; I = 0.1 M KCl): 11.75"

# Source: publication PMC6560633 (Journal of the American Chemical Society, 2018)
